Source: PubChem (several laboratories)
PKA-R2B activ: activators of human PKA-R2B complex. actives 0.079% (n = 340,000). PKA-R2B holoenzyme dissociation, Cy5-IP20 fluorescence polarization; R2B truncated from residue 108, S112A mutant; 0% DMSO only, 100% 113 µM cGMP. AID 504700. activation, % at 11.4 µM. P22694+P31323;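 active = activation above a cutoff set at the mean over all compounds plus 3 SD, cut at about 18% in these data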;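 also: higher means more holoenzyme dissociation and a rise in polarization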
Target sequence (P31323 whole entry, looked up, other chains not shown, the tested form may be a part): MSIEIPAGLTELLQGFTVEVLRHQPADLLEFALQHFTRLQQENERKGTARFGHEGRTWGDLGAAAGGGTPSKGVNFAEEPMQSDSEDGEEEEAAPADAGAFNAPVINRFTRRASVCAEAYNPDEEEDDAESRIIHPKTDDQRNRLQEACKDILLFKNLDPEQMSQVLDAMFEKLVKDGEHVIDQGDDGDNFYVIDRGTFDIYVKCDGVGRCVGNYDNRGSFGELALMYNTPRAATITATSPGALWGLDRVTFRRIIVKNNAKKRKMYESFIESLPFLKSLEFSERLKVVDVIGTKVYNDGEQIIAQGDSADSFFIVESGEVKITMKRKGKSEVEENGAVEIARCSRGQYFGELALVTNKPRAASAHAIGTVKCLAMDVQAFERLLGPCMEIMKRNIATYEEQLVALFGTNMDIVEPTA
SR-BI DiI-HDL act: enhances SR-BI lipid uptake from DiI-HDL. CHO ldlA[mSR-BI] cells, DiI-HDL uptake fluorescence, 3 h; 100 = double the neutral-control signal. activation, % at 12.5 µM. actives 0.096% (n = 320,000). AID 504775;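 active = mean replicate activation of at least 60% and every replicate at or above 60%; inconclusive = mean or all-replicate condition met, but not both; inactive = mean below 60% and not all replicates reaching 60%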;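 also: 0% = median plate neutral-control signal and 100% = twice that signal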
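material = CHO ldlA[mSR-BI] cells | medium = Ham's F12 with 0.5% BSA, HEPES 25 mM, pH 7.4 | reagent = fluorescent DiI-HDL, 10 µg/mL final | compound dosing = single-point compound dose | incubation = 3 h, 37 °C | measured by = bottom-read fluorescence, 550/595 nm | measure = HDL uptake via cellular fluorescence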
Vif inh: HIV Vif inhibition | inhibition, % at 7.49 µM | AID 602346 | actives 0.35% (n = 340,000) | HEK293T cells, Vif self-association by quenched fluorescence, imaging, 24 h; in the data active = inhibition above about 50%, passing the limit was not always enough; inconclusive = no clear call, values can overlap the other calls; inactive = below about 31%
SR-BI DiI inh: mouse SR-BI HDL lipid transfer inhibition; Q61009; ldlA[mSR-BI] CHO cells, DiI-HDL uptake fluorescence, 3 h; inhibition, % at 12.5 µM; actives 0.96% (n = 320,000); AID 488896;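 active = mean replicate inhibition of at least 70% and a set share of replicates each scoring 70 or more; inconclusive = meets just one of the two criteria; inactive = fails both criteria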;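 also: 0% = median of neutral control wells and 100% = median of positive control wells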
PKA-R1A activ: PKA-R1A complex activation | PKA-R1A dissociation, Cy5-IP20 fluorescence polarization; scaled: DMSO 0%, 113 µM cGMP 100% | AID 504707 | activation, % at 11.4 µM | actives 0.083% (n = 340,000);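 active = percent activation above the mean of all tested compounds plus 3 SD, cut at about 19% in these data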;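 also: higher means more PKAc released from R1A so a rise in polarization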
Active calls of the source: *. An excerpt weighted towards active compounds, which were near 1.4% of everything screened.

CC(C)NCCOc1cccc(Br)c1 was read as PKA-R2B activ -14.0, SR-BI DiI-HDL act 6.7, Vif inh 55.9*, SR-BI DiI inh -6.7 and PKA-R1A activ -3.9.
CCOC(=O)C(C(=O)OCC)N(C#N)c1nc(N(C)C)nc(N(C)C)n1 was read as PKA-R2B activ -2.6, SR-BI DiI-HDL act -47.0, Vif inh 6.9, SR-BI DiI inh 47.0 and PKA-R1A activ 2.7.
For O=c1cc(-c2ccc(Cl)cc2)[nH][nH]1 the results were PKA-R2B activ 5.5, SR-BI DiI-HDL act 51.8, Vif inh 57.4*, SR-BI DiI inh -51.8 and PKA-R1A activ 3.6.
COc1cc2c(cc1OC(C)=O)C(=O)CCCC2 was read as Vif inh -1.4.
For COCCn1c(C)cc(C(=O)CN2C(=O)NC3(CCCCCC3)C2=O)c1C the results were PKA-R2B activ -3.6, SR-BI DiI-HDL act 8.3, Vif inh -0.3, SR-BI DiI inh -8.3 and PKA-R1A activ 7.2.
Screening CCc1cccc(C)c1NC(=O)CSc1nnc(CCCOc2ccc(Cl)cc2Cl)n1C returned PKA-R2B activ 3.4, SR-BI DiI-HDL act -75.4, Vif inh 9.6, SR-BI DiI inh 75.4* and PKA-R1A activ -0.7.
CCOc1ccccc1N1CCN(C2=C(NS(=O)(=O)c3cccs3)C(=O)c3ccccc3C2=O)CC1 was read as PKA-R2B activ -0.4, SR-BI DiI-HDL act -81.3, Vif inh -5.1, SR-BI DiI inh 81.3* and PKA-R1A activ -9.4.
For O=c1c2ccccc2nc(N/N=C/c2c(O)ccc3ccccc23)n1O the results were PKA-R2B activ -1.7, SR-BI DiI-HDL act -129.1, Vif inh 9.4, SR-BI DiI inh 129.1* and PKA-R1A activ -6.2.
`CCOC(=O)N1CCN(C(=S)NC(=O)c2cncc(Br)c2)CC1` gave PKA-R2B activ 0.1, SR-BI DiI-HDL act 68.6*, Vif inh 6.4, SR-BI DiI inh -68.6 and PKA-R1A activ 0.8.
`COc1ccc(CC(=O)Nc2ccc(N3CCN(c4ccc(OC)cc4)CC3)c(C#N)c2)cc1` gave PKA-R2B activ -9.3, SR-BI DiI-HDL act -77.9, Vif inh 5.2, SR-BI DiI inh 77.9* and PKA-R1A activ -0.7.
`CC(O)(c1ccccc1)c1ccc2ccccc2n1` (centres undefined) gave PKA-R2B activ -5.7, SR-BI DiI-HDL act 16.1, Vif inh -15.5, SR-BI DiI inh -16.1 and PKA-R1A activ -1.4.
Screening O=C(COC(=O)c1ccc(O)cc1)Nc1cc(S(=O)(=O)N2CCOCC2)ccc1Cl returned PKA-R2B activ -7.0, SR-BI DiI-HDL act -44.0, Vif inh -3.2, SR-BI DiI inh 44.0 and PKA-R1A activ -7.0.
COc1cc(C(C)=O)ccc1OCC(=O)NCC1(N2CCCCC2)CCCCC1 was read as PKA-R2B activ -1.9, SR-BI DiI-HDL act -3.1, Vif inh 51.0*, SR-BI DiI inh 3.1 and PKA-R1A activ -3.3.
For CCN1CCc2c(sc(NC(=O)c3ccc4ccccc4c3)c2C(N)=O)C1 the results were PKA-R2B activ -6.0, SR-BI DiI-HDL act -12.0, Vif inh 2.5, SR-BI DiI inh 12.0 and PKA-R1A activ 5.4.
For CCCOc1ccc(C(O)(CCN2CCCCC2)c2ccccc2OC)cc1 (centres undefined) the results were PKA-R2B activ -11.9, SR-BI DiI-HDL act 24.7, Vif inh 3.4, SR-BI DiI inh -24.7 and PKA-R1A activ -0.8.
Screening CC(=O)Oc1ccc(C(=O)Nc2ccccc2C(=O)Nc2ccc(C(=O)O)cc2)cc1 returned PKA-R2B activ -9.8, SR-BI DiI-HDL act -19.6, Vif inh 30.2, SR-BI DiI inh 19.6 and PKA-R1A activ 2.7.
Screening CN(c1ccc(C(=O)N2CCN(Cc3ccccc3)CC2)cc1)S(=O)(=O)c1ccc(Cl)cc1 returned PKA-R2B activ 2.1, SR-BI DiI-HDL act -78.7, Vif inh -21.5, SR-BI DiI inh 78.7* and PKA-R1A activ -3.8.
`CC(=O)Oc1cc2c(cc1OC(C)=O)C(=O)CCCC2` gave PKA-R2B activ -5.3, Vif inh 57.2* and PKA-R1A activ 0.7.
`COc1ccc(NS(=O)(=O)c2cc([N+](=O)[O-])ccc2N/N=C\c2c(C)[nH]c3ccccc23)cc1` gave PKA-R2B activ -10.6, SR-BI DiI-HDL act -2.4, Vif inh 1.8, SR-BI DiI inh 2.4 and PKA-R1A activ 1.7.
`O=[N+]([O-])c1cc(S(=O)(=O)N2CCCC2)ccc1N/N=C1/CCCc2ccccc21` gave PKA-R2B activ -15.6, SR-BI DiI-HDL act -23.2, Vif inh -7.4, SR-BI DiI inh 23.2 and PKA-R1A activ -2.2.
For CCOC(=O)CSc1nnc(SCCN2C(=O)c3ccccc3C2=O)s1 the results were PKA-R2B activ -20.7, SR-BI DiI-HDL act 27.5, Vif inh 18.6, SR-BI DiI inh -27.5 and PKA-R1A activ -9.4.
Screening CCN1/C(=C\C(=S)Nc2ccccc2)Sc2ccccc21 returned PKA-R2B activ -4.6, SR-BI DiI-HDL act -80.5, Vif inh -19.3, SR-BI DiI inh 80.5* and PKA-R1A activ -6.7.
CCC(=O)N1CCN(c2ccc(NC(=O)c3cc4ccccc4o3)cc2Cl)CC1 was read as PKA-R2B activ -7.3, SR-BI DiI-HDL act -79.0, Vif inh -19.7, SR-BI DiI inh 79.0* and PKA-R1A activ -8.5.
Screening COc1ccc(OCCCC(=O)Nc2ncn[nH]2)cc1 returned PKA-R2B activ 4.2, SR-BI DiI-HDL act 20.4, Vif inh 51.0*, SR-BI DiI inh -20.4 and PKA-R1A activ 0.0.
`Cc1ccc(F)cc1C(=O)N1CCOCC1c1cc(C(=O)Nc2ccccc2)no1` (centres undefined) gave Vif inh 10.5.
Screening CC(C)NC(=O)c1cc(C2CCCCN2S(=O)(=O)c2ccc(F)cc2F)on1 (centres undefined) returned Vif inh -2.8.
`O=C(COC(=O)c1ccccc1Br)NC1CCCC1` gave PKA-R2B activ 1.8, Vif inh 79.9* and PKA-R1A activ -5.2.
`C=CCn1c(SCC(=O)N(CC)C2CCS(=O)(=O)C2)nnc1-c1ccccc1` (centres undefined) gave PKA-R2B activ -7.8, SR-BI DiI-HDL act 73.4*, SR-BI DiI inh -73.4 and PKA-R1A activ 9.3.
`Cc1cccc(C)c1NC(=O)C(=O)NCC1CCCN1S(=O)(=O)c1cccs1` (centres undefined) gave PKA-R2B activ 1.3, SR-BI DiI-HDL act -11.9, Vif inh -8.1, SR-BI DiI inh 11.9 and PKA-R1A activ 14.6.
`COc1cc(Cl)cc(/C=C/c2ccc3cccc(O)c3n2)c1OC` gave PKA-R2B activ -0.8, SR-BI DiI-HDL act -49.7, Vif inh 0.3, SR-BI DiI inh 49.7 and PKA-R1A activ 0.4.
